Reference: ChEMBL document CHEMBL3734702, “Design of Specific Serine Protease Inhibitors Based on a Versatile Peptide Scaffold: Conversion of a Urokinase Inhibitor to a Plasma Kallikrein Inhibitor” (J Med Chem, 2015)
Where a SMILES comes first, the peptide text is derived from it. Bridges are numbered along the chain shown (N, C = ends). [ ]: non-standard residue; d: D form. Ala(1-amidino-4-piperidyl) = N=C(N)N1CCC(C[C@H](N)C(=O)O)CC1

Columns and labels:
Prothrombin [1] = target: Prothrombin (Mus musculus, UniProt P19221); experiment: Inhibition of mouse thrombin after 15 mins using H-D-Ile-Pro-Arg-p-nitroanilide as substrate
Outline: (§1)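 Chromogenic substrate was added at about its KM; for KLK1 this was S-2251. Initial velocities were monitored at 405 nm.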

Kallikrein-1 = Kallikrein-1 (Homo sapiens, UniProt P06870); experiment: Inhibition of human KLK1 after 15 mins using Val-Leu-Lys-p-nitroanilide as substrate; outline: as §1
Sequence of Kallikrein-1 (P06870 whole entry): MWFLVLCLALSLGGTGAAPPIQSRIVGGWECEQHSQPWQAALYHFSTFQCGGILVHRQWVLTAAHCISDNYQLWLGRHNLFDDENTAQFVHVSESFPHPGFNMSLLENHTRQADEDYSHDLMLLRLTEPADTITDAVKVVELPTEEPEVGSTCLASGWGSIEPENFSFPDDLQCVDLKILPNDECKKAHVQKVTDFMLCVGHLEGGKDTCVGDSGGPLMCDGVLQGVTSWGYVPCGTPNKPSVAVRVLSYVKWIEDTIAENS

[2] = target: Tissue-type plasminogen activator (Homo sapiens, UniProt P00750); experiment: Inhibition of human tPAn after 15 mins using H-D-Ile-Pro-Arg-p-nitroanilide as substrate; outline: as §1
Sequence of Tissue-type plasminogen activator (Homo sapiens, UniProt P00750) (P00750 whole entry): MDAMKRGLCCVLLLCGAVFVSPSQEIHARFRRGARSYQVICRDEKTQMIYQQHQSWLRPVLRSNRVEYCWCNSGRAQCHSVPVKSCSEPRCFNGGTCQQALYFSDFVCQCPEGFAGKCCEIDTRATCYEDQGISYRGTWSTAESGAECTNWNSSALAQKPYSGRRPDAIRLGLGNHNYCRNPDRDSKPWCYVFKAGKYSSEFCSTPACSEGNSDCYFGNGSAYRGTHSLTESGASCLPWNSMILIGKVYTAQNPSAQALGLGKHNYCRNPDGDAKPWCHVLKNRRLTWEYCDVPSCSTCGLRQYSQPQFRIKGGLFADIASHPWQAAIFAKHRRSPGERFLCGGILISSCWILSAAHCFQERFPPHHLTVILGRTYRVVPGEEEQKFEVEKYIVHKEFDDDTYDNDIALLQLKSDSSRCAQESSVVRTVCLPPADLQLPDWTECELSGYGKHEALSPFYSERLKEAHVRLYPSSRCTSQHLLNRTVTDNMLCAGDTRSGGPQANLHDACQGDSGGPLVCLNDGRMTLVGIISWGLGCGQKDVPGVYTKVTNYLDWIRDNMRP

Plasminogen [3] = target: Plasminogen (Mus musculus, UniProt P20918); experiment: Inhibition of mouse plasmin after 15 mins using H-D-Ile-Pro-Arg-p-nitroanilide as substrate; outline: as §1
Sequence of Plasminogen (Mus musculus, UniProt P20918) (P20918 98-581 limits assumed): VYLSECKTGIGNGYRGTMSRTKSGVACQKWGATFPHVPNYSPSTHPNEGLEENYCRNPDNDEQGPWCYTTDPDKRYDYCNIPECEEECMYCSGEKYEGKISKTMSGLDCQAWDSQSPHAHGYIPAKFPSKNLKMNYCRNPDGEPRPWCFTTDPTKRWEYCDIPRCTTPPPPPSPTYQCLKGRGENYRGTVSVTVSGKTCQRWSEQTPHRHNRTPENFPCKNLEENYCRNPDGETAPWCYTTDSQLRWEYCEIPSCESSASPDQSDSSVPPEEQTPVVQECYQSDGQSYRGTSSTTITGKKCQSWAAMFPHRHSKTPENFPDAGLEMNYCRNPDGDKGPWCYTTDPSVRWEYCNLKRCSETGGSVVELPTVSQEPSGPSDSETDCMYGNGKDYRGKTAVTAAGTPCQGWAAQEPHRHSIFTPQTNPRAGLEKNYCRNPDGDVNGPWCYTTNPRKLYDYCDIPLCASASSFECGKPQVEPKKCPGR
Sequence of Plasminogen (Mus musculus, UniProt P20918) (P20918 582-812 limits assumed): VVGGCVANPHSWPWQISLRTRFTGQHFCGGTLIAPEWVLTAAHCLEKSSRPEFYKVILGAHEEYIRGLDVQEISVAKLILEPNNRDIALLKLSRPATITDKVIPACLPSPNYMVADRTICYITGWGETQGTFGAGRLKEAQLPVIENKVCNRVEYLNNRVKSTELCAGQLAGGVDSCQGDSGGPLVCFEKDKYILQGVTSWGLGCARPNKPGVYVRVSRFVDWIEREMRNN

Plasma kallikrein [4] = target: Plasma kallikrein (Mus musculus, UniProt P26262); experiment: Inhibition of mouse plasma kallikrein for 15 mins using H-D-Pro-Phe-Arg-p-nitroanilide as substrate; format: cell-free; outline: as §1
Plasminogen [5] = target: Plasminogen (Homo sapiens, UniProt P00747); experiment: Inhibition of human plasmin after 15 mins using H-D-Ile-Pro-Arg-p-nitroanilide as substrate; outline: as §1
Serine protease 1 = target: T1, Serine protease 1 (Bos taurus, UniProt P00760); experiment: Inhibition of bovine beta-trypsin after 15 mins using Bz-Ile-Glu(g-OR)-Gly-Arg-p-nitroanilide as substrate; outline: as §1
T1 sequence (P00760 whole entry): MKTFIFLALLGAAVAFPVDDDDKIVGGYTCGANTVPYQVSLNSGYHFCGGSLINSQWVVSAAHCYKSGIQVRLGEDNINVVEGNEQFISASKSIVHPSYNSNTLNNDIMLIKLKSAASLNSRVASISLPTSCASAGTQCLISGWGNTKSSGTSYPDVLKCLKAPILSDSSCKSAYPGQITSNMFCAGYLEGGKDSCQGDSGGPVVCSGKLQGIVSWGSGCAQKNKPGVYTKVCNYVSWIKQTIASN

Coagulation factor XI = Coagulation factor XI (Homo sapiens, UniProt P03951); experiment: Inhibition of human coagulation factor 11a after 15 mins
Sequence of Coagulation factor XI (P03951 19-387 limits assumed): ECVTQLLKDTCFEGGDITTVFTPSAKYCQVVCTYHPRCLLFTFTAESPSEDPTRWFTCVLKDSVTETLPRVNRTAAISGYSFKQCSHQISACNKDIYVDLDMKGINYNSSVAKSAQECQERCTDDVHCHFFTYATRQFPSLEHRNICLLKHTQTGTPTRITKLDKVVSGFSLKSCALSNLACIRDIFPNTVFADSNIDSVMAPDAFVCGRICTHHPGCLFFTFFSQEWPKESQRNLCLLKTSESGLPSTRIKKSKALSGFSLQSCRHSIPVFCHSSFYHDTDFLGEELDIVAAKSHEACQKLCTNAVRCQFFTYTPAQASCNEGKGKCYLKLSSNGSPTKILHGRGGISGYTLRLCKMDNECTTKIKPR
Sequence of Coagulation factor XI (P03951 388-625 limits assumed): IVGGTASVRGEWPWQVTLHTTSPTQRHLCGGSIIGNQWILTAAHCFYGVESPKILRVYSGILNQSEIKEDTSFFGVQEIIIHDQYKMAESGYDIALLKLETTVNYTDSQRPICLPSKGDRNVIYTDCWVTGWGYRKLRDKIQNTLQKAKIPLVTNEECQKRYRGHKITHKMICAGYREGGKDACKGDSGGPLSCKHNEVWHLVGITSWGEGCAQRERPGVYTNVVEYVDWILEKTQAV

[6] = target: Tissue-type plasminogen activator (Mus musculus, UniProt P11214); experiment: Inhibition of mouse tPA after 15 mins using Z-D-Arg-Gly-Arg-p-nitroanilide as substrate; outline: as §1
Sequence of Tissue-type plasminogen activator (Mus musculus, UniProt P11214) (P11214 whole entry): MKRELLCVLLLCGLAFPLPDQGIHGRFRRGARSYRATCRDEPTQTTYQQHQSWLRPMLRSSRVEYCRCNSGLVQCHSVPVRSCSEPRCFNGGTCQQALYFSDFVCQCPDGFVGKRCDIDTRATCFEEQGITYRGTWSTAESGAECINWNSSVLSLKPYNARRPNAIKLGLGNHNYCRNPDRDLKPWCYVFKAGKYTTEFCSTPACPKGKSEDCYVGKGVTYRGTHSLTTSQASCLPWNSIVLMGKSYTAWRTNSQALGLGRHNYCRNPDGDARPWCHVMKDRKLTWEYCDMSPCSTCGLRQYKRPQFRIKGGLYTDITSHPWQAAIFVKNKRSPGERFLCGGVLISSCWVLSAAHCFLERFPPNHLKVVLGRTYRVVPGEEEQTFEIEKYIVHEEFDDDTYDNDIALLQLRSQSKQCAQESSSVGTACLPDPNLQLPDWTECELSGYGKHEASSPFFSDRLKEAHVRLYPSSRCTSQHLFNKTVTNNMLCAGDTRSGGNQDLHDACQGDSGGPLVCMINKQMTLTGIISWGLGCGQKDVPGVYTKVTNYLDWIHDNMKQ

Prothrombin [7] = target: Prothrombin (Homo sapiens, UniProt P00734); experiment: Inhibition of human thrombin after 15 mins using H-D-Ile-Pro-Arg-p-nitroanilide as substrate; outline: as §1
[8] = target: Urokinase-type plasminogen activator (Mus musculus, UniProt P06869); experiment: Inhibition of mouse uPA for 15 mins using pyro-Glu-Gly-Arg-p-nitroanilide as substrate
Sequence of Urokinase-type plasminogen activator (Mus musculus, UniProt P06869) (P06869 21-178 limits assumed): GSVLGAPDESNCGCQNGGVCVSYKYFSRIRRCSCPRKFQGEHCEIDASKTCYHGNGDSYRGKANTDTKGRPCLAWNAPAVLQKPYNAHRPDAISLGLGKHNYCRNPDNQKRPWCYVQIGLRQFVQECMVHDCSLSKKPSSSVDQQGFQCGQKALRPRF
Sequence of Urokinase-type plasminogen activator (Mus musculus, UniProt P06869) (P06869 180-433 limits assumed): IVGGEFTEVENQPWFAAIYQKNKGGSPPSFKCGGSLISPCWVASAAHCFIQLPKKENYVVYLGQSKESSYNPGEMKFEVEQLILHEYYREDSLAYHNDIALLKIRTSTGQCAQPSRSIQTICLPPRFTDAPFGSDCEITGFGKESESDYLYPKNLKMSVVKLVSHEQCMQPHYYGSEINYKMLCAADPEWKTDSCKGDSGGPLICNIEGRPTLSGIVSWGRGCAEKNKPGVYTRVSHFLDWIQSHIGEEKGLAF

[9] = target: Vitamin K-dependent protein C (Homo sapiens, UniProt P04070); experiment: Inhibition of human activated protein C after 15 mins using H-D-Ile-Pro-Arg-p-nitroanilide as substrate; outline: as §1
Sequence of Vitamin K-dependent protein C (P04070 43-197 limits assumed): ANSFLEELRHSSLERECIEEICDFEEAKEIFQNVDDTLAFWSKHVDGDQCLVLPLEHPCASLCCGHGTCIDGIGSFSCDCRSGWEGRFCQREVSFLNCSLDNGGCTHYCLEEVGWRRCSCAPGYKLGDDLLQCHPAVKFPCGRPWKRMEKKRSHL
Sequence of Vitamin K-dependent protein C (P04070 212-461 limits assumed): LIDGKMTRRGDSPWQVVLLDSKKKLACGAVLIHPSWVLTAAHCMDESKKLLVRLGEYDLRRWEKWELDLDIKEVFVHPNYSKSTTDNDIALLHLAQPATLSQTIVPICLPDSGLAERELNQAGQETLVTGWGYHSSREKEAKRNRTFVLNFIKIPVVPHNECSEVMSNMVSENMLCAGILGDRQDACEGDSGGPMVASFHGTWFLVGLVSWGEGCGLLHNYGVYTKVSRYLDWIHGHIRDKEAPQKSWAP

[10] = target: T2, Urokinase-type plasminogen activator (Homo sapiens, UniProt P00749); experiment: Inhibition of human uPA for 15 mins using pyro-Glu-Gly-Arg-p-nitroanilide as substrate
[11] = target: T3, Suppressor of tumorigenicity 14 protein (Homo sapiens, UniProt Q9Y5Y6); experiment: Inhibition of human matriptase after 15 mins using H-D-Ile-Pro-Arg-p-nitroanilide as substrate
T3 sequence (Q9Y5Y6 whole entry): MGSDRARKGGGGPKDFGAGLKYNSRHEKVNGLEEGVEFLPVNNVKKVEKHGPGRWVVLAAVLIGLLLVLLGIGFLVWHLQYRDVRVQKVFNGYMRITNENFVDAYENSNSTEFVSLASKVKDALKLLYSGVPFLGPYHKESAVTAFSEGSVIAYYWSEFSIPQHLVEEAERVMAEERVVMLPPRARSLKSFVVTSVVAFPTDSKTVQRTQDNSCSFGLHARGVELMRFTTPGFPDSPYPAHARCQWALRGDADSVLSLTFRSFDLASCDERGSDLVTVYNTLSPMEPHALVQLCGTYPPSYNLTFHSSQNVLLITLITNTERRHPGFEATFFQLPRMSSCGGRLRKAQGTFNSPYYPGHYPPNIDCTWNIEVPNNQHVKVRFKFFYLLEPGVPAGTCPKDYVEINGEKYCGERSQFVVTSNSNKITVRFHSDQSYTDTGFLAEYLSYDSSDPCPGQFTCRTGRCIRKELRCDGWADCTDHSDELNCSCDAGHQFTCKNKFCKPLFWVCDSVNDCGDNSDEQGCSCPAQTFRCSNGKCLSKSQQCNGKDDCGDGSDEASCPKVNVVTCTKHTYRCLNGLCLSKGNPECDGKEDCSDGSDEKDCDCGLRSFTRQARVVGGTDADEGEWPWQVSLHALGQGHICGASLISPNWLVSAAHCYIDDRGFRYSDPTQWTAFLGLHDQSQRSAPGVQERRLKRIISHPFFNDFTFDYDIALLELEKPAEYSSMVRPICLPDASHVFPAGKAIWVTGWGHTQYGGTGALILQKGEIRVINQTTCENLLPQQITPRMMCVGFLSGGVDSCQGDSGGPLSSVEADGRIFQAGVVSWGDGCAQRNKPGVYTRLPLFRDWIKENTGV

Plasma kallikrein [12] = target: Plasma kallikrein (Homo sapiens, UniProt P03952); experiment: Inhibition of human plasma kallikrein for 15 mins using H-D-Pro-Phe-Arg-p-nitroanilide as substrate; format: cell-free
Sequence of Plasma kallikrein (Homo sapiens, UniProt P03952) (P03952 20-390 limits assumed): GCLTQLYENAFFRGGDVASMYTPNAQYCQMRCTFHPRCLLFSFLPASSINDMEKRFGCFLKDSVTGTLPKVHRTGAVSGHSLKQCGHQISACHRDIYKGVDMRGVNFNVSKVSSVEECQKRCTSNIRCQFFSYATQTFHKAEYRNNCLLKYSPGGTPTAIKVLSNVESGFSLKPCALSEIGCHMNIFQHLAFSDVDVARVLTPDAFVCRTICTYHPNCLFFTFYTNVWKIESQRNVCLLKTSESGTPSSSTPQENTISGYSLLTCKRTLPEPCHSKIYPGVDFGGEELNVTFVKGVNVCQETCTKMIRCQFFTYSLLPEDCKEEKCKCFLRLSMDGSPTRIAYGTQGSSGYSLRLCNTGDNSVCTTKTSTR
Sequence of Plasma kallikrein (Homo sapiens, UniProt P03952) (P03952 391-638 limits assumed): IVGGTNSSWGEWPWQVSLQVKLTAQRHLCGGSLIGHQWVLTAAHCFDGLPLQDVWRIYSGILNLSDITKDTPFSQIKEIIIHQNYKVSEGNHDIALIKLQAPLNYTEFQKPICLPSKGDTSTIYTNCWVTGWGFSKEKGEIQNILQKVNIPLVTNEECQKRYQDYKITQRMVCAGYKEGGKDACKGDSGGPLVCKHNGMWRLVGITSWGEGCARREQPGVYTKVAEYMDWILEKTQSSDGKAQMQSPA

[13] = target: Urokinase-type plasminogen activator (Mus musculus) (UniProt P06869); experiment: Binding affinity to mouse uPA
Sequence of Urokinase-type plasminogen activator (Mus musculus) (P06869 21-178 limits assumed): as the sequence (P06869 21-178 limits assumed) above
Sequence of Urokinase-type plasminogen activator (Mus musculus) (P06869 180-433 limits assumed): as the sequence (P06869 180-433 limits assumed) above

[14] = target: T2, Urokinase-type plasminogen activator; experiment: Binding affinity to human uPA

Compound	Ki (Prothrombin [1]) [µM]	Ki (Kallikrein-1) [µM]	Ki [2] [µM]	Ki (Plasminogen [3]) [µM]	Ki (Plasma kallikrein [4]) [µM]	Ki (Plasminogen [5]) [µM]	Ki (Serine protease 1) [µM]	Ki (Coagulation factor XI) [µM]	Ki [6] [µM]	Ki (Prothrombin [7]) [µM]	Ki [8] [µM]	Ki [9] [µM]	Ki [10] [µM]	Ki [11] [µM]	Ki (Plasma kallikrein [12]) [µM]	Activity [13] [nM]	Activity [14] [nM]
CC(C)C[C@@H]1NC(=O)[C@H](C)NC(=O)[C@H](CC2CCN(C(=N)N)CC2)NC(=O)[C@H](Cc2ccccc2)NC(=O)[C@H](CCCNC(=N)N)NC(=O)[C@H](CCCCN)NC(=O)[C@@H]2CCCN2C(=O)[C@@H](N)CSSC[C@@H](C(=O)O)NC(=O)[C@H](Cc2ccccc2)NC1=O (H-CPKRF[Ala(1-amidino-4-piperidyl)]ALFC-OH; disulfide 1-10)	> 1000	0.384	> 1000	3.42	0.043	12.5	14.1	12.1	> 1000	> 1000	> 1000	> 1000	> 1000	> 1000	0.022		
CC(C)C[C@@H]1NC(=O)[C@H](Cc2ccc(O)cc2)NC(=O)[C@H](CC2CCN(C(=N)N)CC2)NC(=O)[C@H](CO)NC(=O)[C@H](Cc2ccc(O)cc2)NC(=O)[C@H](C)NC(=O)[C@@H]2CCCN2C(=O)[C@@H](N)CSSC[C@@H](C(=O)O)NC(=O)[C@H](CC(=O)O)NC1=O (H-CPAYS[Ala(1-amidino-4-piperidyl)]YLDC-OH; disulfide 1-10)	> 1000		> 1000						> 1000	> 1000		> 1000		> 1000			
CC(C)C[C@@H]1NC(=O)[C@H](C)NC(=O)[C@H](CC2CCN(C(=N)N)CC2)NC(=O)[C@H](Cc2ccccc2)NC(=O)[C@H](CCCNC(=N)N)NC(=O)[C@H](C)NC(=O)[C@@H]2CCCN2C(=O)[C@@H](N)CSSC[C@@H](C(=O)O)NC(=O)[C@H](Cc2ccccc2)NC1=O (H-CPARF[Ala(1-amidino-4-piperidyl)]ALFC-OH; disulfide 1-10)	> 1000		> 1000						> 1000	> 1000		> 1000		> 1000			
CC(C)C[C@@H]1NC(=O)[C@H](C)NC(=O)[C@H](CC2CCN(C(=N)N)CC2)NC(=O)[C@H](Cc2ccccc2)NC(=O)[C@H](CCCNC(=N)N)NC(=O)[C@H](C)NC(=O)[C@@H]2CCCN2C(=O)[C@@H](N)CSSC[C@@H](C(=O)O)NC(=O)[C@H](Cc2c[nH]c3ccccc23)NC1=O (H-CPARF[Ala(1-amidino-4-piperidyl)]ALWC-OH; disulfide 1-10)	> 1000		> 1000						> 1000	> 1000		> 1000		> 1000			
CC(C)C[C@@H]1NC(=O)[C@H](Cc2ccc(O)cc2)NC(=O)[C@H](CCCNC(=N)N)NC(=O)[C@H](CO)NC(=O)[C@H](Cc2ccc(O)cc2)NC(=O)[C@H](C)NC(=O)[C@@H]2CCCN2C(=O)[C@@H](N)CSSC[C@@H](C(=O)O)NC(=O)[C@H](CC(=O)O)NC1=O (H-CPAYSRYLDC-OH; disulfide 1-10)	> 1000		> 1000						> 1000	> 1000		> 1000		> 1000		2	530
